Measured values from ChEMBL document CHEMBL1122788, “Quantitative relationships between alpha-adrenergic activity and binding affinity of alpha-adrenoceptor agonists and antagonists” (J Med Chem, 1984).

Legend:
[1] = biological target: T1, Adrenergic receptor alpha-1 (Rattus norvegicus, UniProt P15823+P23944+P43140); assay: In vivo antagonist activity against (-)-phenylephrine-induced alpha-1 adrenergic receptor mediated vasoconstriction in pithed normotensive rats.; type: functional, organism-based
T1 sequence (P15823 whole entry): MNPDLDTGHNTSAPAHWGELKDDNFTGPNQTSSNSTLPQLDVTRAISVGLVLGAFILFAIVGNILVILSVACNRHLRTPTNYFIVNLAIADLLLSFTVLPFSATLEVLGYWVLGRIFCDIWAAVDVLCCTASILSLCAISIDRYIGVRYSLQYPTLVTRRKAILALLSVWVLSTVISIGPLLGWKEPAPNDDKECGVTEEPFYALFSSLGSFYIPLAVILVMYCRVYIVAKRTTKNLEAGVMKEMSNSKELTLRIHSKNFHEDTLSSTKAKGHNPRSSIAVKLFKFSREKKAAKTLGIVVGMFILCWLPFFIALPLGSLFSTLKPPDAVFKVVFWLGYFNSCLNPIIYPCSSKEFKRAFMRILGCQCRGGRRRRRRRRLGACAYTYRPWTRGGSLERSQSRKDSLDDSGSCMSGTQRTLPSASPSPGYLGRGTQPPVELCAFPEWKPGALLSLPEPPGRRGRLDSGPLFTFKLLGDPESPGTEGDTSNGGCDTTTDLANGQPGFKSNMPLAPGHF
T1 sequence (P23944 whole entry): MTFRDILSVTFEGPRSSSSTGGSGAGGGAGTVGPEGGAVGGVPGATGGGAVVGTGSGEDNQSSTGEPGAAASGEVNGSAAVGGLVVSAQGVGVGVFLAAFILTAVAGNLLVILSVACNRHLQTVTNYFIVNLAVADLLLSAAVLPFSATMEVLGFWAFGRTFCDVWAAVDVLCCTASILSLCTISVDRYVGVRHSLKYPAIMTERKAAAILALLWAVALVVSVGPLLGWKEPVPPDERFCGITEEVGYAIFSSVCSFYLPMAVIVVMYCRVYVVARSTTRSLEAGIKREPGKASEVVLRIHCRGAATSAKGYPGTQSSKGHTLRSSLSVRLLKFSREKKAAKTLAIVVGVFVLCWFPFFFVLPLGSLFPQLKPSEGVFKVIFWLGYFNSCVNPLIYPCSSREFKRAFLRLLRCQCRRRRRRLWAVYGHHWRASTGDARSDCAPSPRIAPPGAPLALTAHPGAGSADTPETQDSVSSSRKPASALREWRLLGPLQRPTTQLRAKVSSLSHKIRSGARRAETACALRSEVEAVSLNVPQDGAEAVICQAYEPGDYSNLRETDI
T1 sequence (P43140 whole entry): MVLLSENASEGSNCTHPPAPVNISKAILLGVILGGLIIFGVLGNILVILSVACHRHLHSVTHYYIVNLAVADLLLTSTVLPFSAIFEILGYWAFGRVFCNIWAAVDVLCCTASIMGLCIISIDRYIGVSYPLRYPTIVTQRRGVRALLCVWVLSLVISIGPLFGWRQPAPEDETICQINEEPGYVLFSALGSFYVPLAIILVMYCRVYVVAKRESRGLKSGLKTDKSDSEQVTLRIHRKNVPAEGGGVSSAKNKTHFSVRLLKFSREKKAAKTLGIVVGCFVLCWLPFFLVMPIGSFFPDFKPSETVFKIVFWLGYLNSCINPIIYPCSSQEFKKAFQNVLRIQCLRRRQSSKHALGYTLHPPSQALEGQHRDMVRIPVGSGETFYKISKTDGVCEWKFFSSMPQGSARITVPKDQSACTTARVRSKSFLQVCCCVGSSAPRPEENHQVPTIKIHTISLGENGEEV

[2] = biological target: T1, Adrenergic receptor alpha-1; assay: (§1) Inhibition of specific [3H]-prazosin binding (0.2 nM) to rat brain membranes alpha-1 adrenergic receptor; type: cell membranes, Membrane
Outline: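 Whole rat brain (minus cerebellum) from male Wistar rats (200–250 g), homogenized in ice-cold 50 mM Tris-HCl pH 7.7 and washed twice at 50000g. Bound ligand was collected by filtration and counted. IC50 was derived by log-probit analysis.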

Oryctolagus cuniculus = species: Oryctolagus cuniculus; assay: Index of alpha1/alpha2 adrenoceptor antagonist selectivity at pre and postsynaptic sites in vitro.; type: functional
[3] = biological target: T1, Adrenergic receptor alpha-1; assay: Antagonist activity against phenylephrine-induced alpha1- adrenoceptor mediated vasoconstriction in pithed normotensive rats.; type: functional
[4] = biological target: T1, Adrenergic receptor alpha-1; assay: as §1; type: cell membranes, Membrane; remark: listed apart in the source
Outline: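 Brain membranes were prepared from male Wistar rats (200–250 g, cerebellum removed) in ice-cold 50 mmol/L Tris-HCl, pH 7.7, with two 50000g spins, and used at 1 mg/mL protein (Lowry). […] Bound label was collected by vacuum filtration and counted. IC50 came from log probit analysis.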

[5] = biological target: Adrenergic receptor alpha-2 (Homo sapiens) (UniProt P08913+P18825+P18089); settings: Oryctolagus cuniculus

pA2 [3] | IC50 [4] | pC30 [5] | SMILES | pA2 [1] | IC50 [2] | Selectivity index (Oryctolagus cuniculus)
 |  |  | CN1C[C@H](C(=O)N[C@]2(C)O[C@@]3(O)[C@@H]4CCCN4C(=O)[C@H](Cc4ccccc4)N3C2=O)C[C@@H]2c3cccc4[nH]cc(c34)C[C@H]21 [DIHYDROERGOTAMINE] | 6.68 | 0.027 µM | 
6.09 | 0.205 µM | 5.89 | C=CCN1Cc2ccccc2-c2ccccc2C1 [AZAPETINE] |  |  | 1.08
